Calls of active or inactive are those of the source. No cut-off for these calls is given here.
Legend:
HeLa [1] = assay: Induction of microtubule network depolymerization in human HeLa cells assessed as appearance of disorganised microtubules at 10 nM after 24 hrs by immunofluorescence staining based confocal microscopic analysis; assay type: cell-based
Outline: (§1)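 HeLa cells treated 24 h at 10, 50 or 100 nM. They were then fixed in cold 4% formaldehyde for 15 min and stained with anti-β-tubulin for 2 h at room temperature. Alexa 488 secondary and DAPI counterstain followed; imaged by confocal microscopy at 20X.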

[2] = Cytotoxicity against normal human astrocytes assessed as inhibition of cell growth; assay type: cell-based, Astrocyte
HL-60 = assay: Antiproliferative activity against human HL-60 cells assessed as inhibition of cell growth; assay type: functional, cell-based
Outline: (§2)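 Growth inhibition of cancer cell lines read from dose-response curves; IC50 as mean ± SEM of at least three independent experiments.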

HeLa [3] = assay: Induction of apoptosis in human HeLa cells assessed as necrotic cells at 10 nM measured after 48 hrs by Annexin V-FITC/propidium iodide staining based flow cytometry (reference value: […]); assay type: functional
HeLa [4] = assay: Induction of apoptosis in human HeLa cells assessed as late apoptotic cells at 10 nM measured after 24 hrs by Annexin V-FITC/propidium iodide staining based flow cytometry (reference value: 1.22 %); assay type: functional
HeLa [5] = assay: Induction of apoptosis in human HeLa cells assessed as early apoptotic cells at 10 nM measured after 24 hrs by Annexin V-FITC/propidium iodide staining based flow cytometry (reference value: 0.96 %); assay type: functional
[6] = Inhibition of bovine brain tubulin polymerisation preincubated with compound followed by GTP addition and measured after 20 mins by turbidimetry based spectrophotometric method; assay type: tissue-based, Bos taurus
Outline: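 Bovine brain tubulin (10 µM) in glutamate buffer, preincubated with varying compound concentrations at 30 °C, then cooled to 0 °C. GTP added to 0.4 mM final, then warmed to 30 °C in a recording spectrophotometer. Assembly followed by turbidity at 350 nm.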

HeLa [7] = assay: Induction of apoptosis in human HeLa cells assessed as viable cells at 10 nM measured after 24 hrs by Annexin V-FITC/propidium iodide staining based flow cytometry (reference value: 97.28 %); assay type: functional; settings: read-out: Activity
HeLa [8] = assay: Induction of mitochondrial membrane potential loss in human HeLa cells assessed as cells with polarized mitochondrial membrane at 10 nM after 24 hrs by JC-1 dye-based flow cytometric analysis (reference value: 92.0 %); assay type: functional
HeLa [9] = assay: Induction of apoptosis in human HeLa cells assessed as late apoptotic cells at 10 nM measured after 48 hrs by Annexin V-FITC/propidium iodide staining based flow cytometry (reference value: 1.22 %); assay type: functional
Daoy = assay: Antiproliferative activity against human Daoy cells assessed as inhibition of cell growth; assay type: functional, cell-based
Outline: (§3)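 Compounds from 10 mM DMSO stocks; final DMSO ≤0.25%. Growth inhibition of cancer cell lines read from dose-response curves; IC50 as mean ± SEM of at least three independent experiments.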

HeLa [10] = assay: Induction of apoptosis in human HeLa cells assessed as viable cells at 10 nM measured after 48 hrs by Annexin V-FITC/propidium iodide staining based flow cytometry (reference value: 97.28 %); assay type: functional; settings: read-out: Activity
Jurkat = assay: Antiproliferative activity against human Jurkat cells assessed as inhibition of cell growth; assay type: functional, cell-based; outline: as §3
HeLa [11] = assay: Induction of mitochondrial membrane potential loss in human HeLa cells assessed as cells with depolarized mitochondrial membrane at 10 nM after 24 hrs by JC-1 dye-based flow cytometric analysis (reference value: 7.8 %); assay type: functional
HT-29 = assay: Antiproliferative activity against human HT-29 cells assessed as inhibition of cell growth; assay type: functional, cell-based; outline: as §2
[12] = Cytotoxicity against PHA-stimulated human PBL assessed as inhibition of cell growth; assay type: cell-based; settings: PHA-stimulated peripheral blood lymphocytes (PBL)
Outline: (§4)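 Peripheral blood lymphocytes from healthy donors, tested either unstimulated or stimulated with PHA; DMSO ≤0.25% final. Values are mean ± SEM of three separate experiments.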

Bos taurus [13] = species on record: Bos taurus; assay: Inhibition of [3H]colchicine binding to bovine brain tubulin at 0.5 uM relative to control; assay type: tissue-based
Outline: (§5)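 [3H]colchicine binding to purified tubulin, with tubulin at 0.5 µM and colchicine at 5 µM. Compounds tested at 5 and 0.5 µM. CA-4 was run in contemporaneous experiments for comparison.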

HeLa [14] = assay: Induction of apoptosis in human HeLa cells assessed as necrotic cells at 10 nM measured after 24 hrs by Annexin V-FITC/propidium iodide staining based flow cytometry (reference value: […]); assay type: functional
HeLa [15] = assay: Induction of microtubule network depolymerization in human HeLa cells assessed as appearance of disorganised microtubules at 50 nM after 24 hrs by immunofluorescence staining based confocal microscopic analysis; assay type: cell-based; outline: as §1
[16] = Cytotoxicity against human PBL assessed as inhibition of cell growth; assay type: cell-based; settings: peripheral blood lymphocytes (PBL); outline: as §4
HeLa [17] = assay: Induction of apoptosis in human HeLa cells assessed as early apoptotic cells at 10 nM measured after 48 hrs by Annexin V-FITC/propidium iodide staining based flow cytometry (reference value: 0.96 %); assay type: functional
HeLa [18] = assay: Induction of mitochondrial membrane potential loss in human HeLa cells assessed as cells with polarized mitochondrial membrane at 10 nM after 48 hrs by JC-1 dye-based flow cytometric analysis (reference value: 92.0 %); assay type: functional
Bos taurus [19] = species on record: Bos taurus; assay: Inhibition of [3H]colchicine binding to bovine brain tubulin at 5 uM relative to control; outline: as §5
HeLa [20] = assay: Induction of mitochondrial membrane potential loss in human HeLa cells assessed as cells with depolarized mitochondrial membrane at 10 nM after 48 hrs by JC-1 dye-based flow cytometric analysis (reference value: 7.8 %); assay type: functional
SEM cells = assay: Antiproliferative activity against human SEM cells assessed as inhibition of cell growth; assay type: functional, cell-based; outline: as §3
HeLa [21] = assay: Antiproliferative activity against human HeLa cells assessed as inhibition of cell growth; assay type: functional, cell-based; outline: as §2
HeLa [22] = assay: Induction of microtubule network depolymerization in human HeLa cells assessed as appearance of disorganised microtubules at 100 nM after 24 hrs by immunofluorescence staining based confocal microscopic analysis; assay type: cell-based; outline: as §1
[23] = Antitumor activity mouse E0771 cells implanted in C57BL/6 mouse assessed as reduction tumor growth at 30 mg/kg, ip administered every other day relative to control; assay type: functional, EO771; set-up: scale not given: the % may be the effect or the level left
Outline: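 Female C57BL/6 mice, seven weeks old, injected orthotopically into the mammary fat pad with 4 × 10^5 E0771 cells. Palpable tumours randomised into groups, dosed intraperitoneally every other day in DMSO vehicle, 100 µL final volume; vehicle-only controls. Caliper volume V=(D×d²)/2, tumour weight taken at end; n=5 mice/group; body weight monitored; two-way ANOVA with Bonferroni.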

Structure (SMILES)	IC50 (HL-60) [µM]	IC50 [6] [µM]	IC50 (Daoy) [µM]	IC50 (Jurkat) [µM]	IC50 (HT-29) [µM]	inhibition (Bos taurus [13]) [%]	inhibition (Bos taurus [19]) [%]	IC50 (SEM cells) [µM]	IC50 (HeLa [21]) [µM]	further results
COc1cc(C(=O)c2c(N)oc3cc(C)ccc23)cc(OC)c1OC	0.0035	0.39	0.00034	0.00033	0.0006	74	97	0.0003	0.0011	Activity (HeLa [1]): Active; GI50 [2]: > 10 µM; Activity (HeLa [3]): 27.08%; Activity (HeLa [4]): 2.51%; Activity (HeLa [5]): 10.95%; viability at 0.01 µM (HeLa [7]): 74.4%; Activity (HeLa [8]): 74.9%; Activity (HeLa [9]): 9.35%; viability at 0.01 µM (HeLa [10]): 26.4%; Activity (HeLa [11]): 24.8%; GI50 [12]: > 10 µM; Activity (HeLa [14]): 12.11%; Activity (HeLa [15]): Active; GI50 [16]: > 10 µM; Activity (HeLa [17]): 37.13%; Activity (HeLa [18]): 57.3%; Activity (HeLa [20]): 42.6%; Activity (HeLa [22]): Active
COc1cc(C(=O)c2c(N)oc3cc(F)ccc23)cc(OC)c1OC	0.413		0.846	0.299	0.682			0.333	0.591	
COc1cc(C(=O)c2c(N)oc3cc(Br)ccc23)cc(OC)c1OC	0.0056	0.57	0.0025	0.0028	0.0054	56	92	0.0035	0.0045	
COc1cc(C(=O)c2c(N)oc3ccc(N)cc23)cc(OC)c1OC	0.413		0.494	0.399	0.79			0.259	0.635	
COc1cc(C(=O)c2c(N)oc3cccc(OC)c23)cc(OC)c1OC	4.89		3.95	2.76	6.51			4.56	5.23	
COc1ccc2c(C(=O)c3cc(OC)c(OC)c(OC)c3)c(N)oc2c1	0.003	0.48	0.0003	0.0027	0.0056	79	99	0.0041	0.0029	
COc1ccc(/C=C\c2cc(OC)c(OC)c(OC)c2)cc1O [COMBRETASTATIN A4]			0.0123	0.0008		82	97			
COc1cc(C(=O)c2c(N)oc3cc(O)ccc23)cc(OC)c1OC	0.285		0.428	0.299	3.42			0.371	0.591	
COc1ccc(/C=C\c2cc(OC)c(OC)c(OC)c2)cc1OP(=O)([O-])[O-].[Na+].[Na+] [FOSBRETABULIN DISODIUM]										Activity [23]: 26.5%
COc1ccc2c(N)c(C(=O)c3cc(OC)c(OC)c(OC)c3)oc2c1	0.0035		0.005	0.0031	0.787			0.0036	0.0062	
CCCOc1ccc2c(C(=O)c3cc(OC)c(OC)c(OC)c3)c(N)oc2c1	0.0417	0.51	0.0044	0.0272	0.0177	42	91	0.0297	0.0227	
COc1cc(C(=O)c2c(N)oc3ccccc23)cc(OC)c1OC	0.339		0.371	0.385	0.591			0.25	0.413	
CCOc1cccc2c(C(=O)c3cc(OC)c(OC)c(OC)c3)c(N)oc12	0.428		1.67	0.39	0.91			0.385	1.25	
COc1cc(C(=O)c2c(N)oc3cc(OCc4ccccc4)ccc23)cc(OC)c1OC	7.06		> 10	4.39	8.68			3.68	9.67	
COc1ccc2oc(N)c(C(=O)c3cc(OC)c(OC)c(OC)c3)c2c1	0.0362	0.5	0.0362	0.0292	0.0629		73	0.0389	0.056	
COc1cc(C(=O)c2c(N)oc3c(O)c(OC)ccc23)cc(OC)c1OC	0.0028	0.59	0.00032	0.00034	0.424	87	99	0.259	0.0153	
COc1cc(C(=O)c2c(N)oc3c(OC)cccc23)cc(OC)c1OC	0.233		0.345	0.333	0.477			0.285	0.496	

— ChEMBL document CHEMBL4765328 (Eur J Med Chem, 2020)
